From paper PMC3690177 (Bioorganic & medicinal chemistry letters, 2008)

Assays:
Swiss mice [1] = assay: Formalin plantar test with; assay type: in vivo, mouse; settings: for Effect on analgesic effects of methanandamide in formalin test: 30 min before intraplantar formalin with mAEA 50 μg
Outline: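 Swiss mice were pretreated i.p. with vehicle, test compound (20 mg-kg−1) or CB1 antagonist (2 mg-kg−1). Intraplantar formalin followed 30 min later, with or without co-injected (R)-methanandamide (50 μg). Nociception was scored in the first phase (0–15 min) and second phase (15–45 min). n = 8–13. Analysis was repeated-measures ANOVA with Bonferroni tests. Error bars are SEM.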

CB1 receptors = CB1 receptors (Rattus norvegicus, UniProt P20272); assay: GTPγS binding in rat cerebellar membrane preparations; assay type: biochemical; settings: absence of WIN55,212-2; 100 nM–10 μM; data not shown
Chain of CB1 receptors (P20272 whole entry): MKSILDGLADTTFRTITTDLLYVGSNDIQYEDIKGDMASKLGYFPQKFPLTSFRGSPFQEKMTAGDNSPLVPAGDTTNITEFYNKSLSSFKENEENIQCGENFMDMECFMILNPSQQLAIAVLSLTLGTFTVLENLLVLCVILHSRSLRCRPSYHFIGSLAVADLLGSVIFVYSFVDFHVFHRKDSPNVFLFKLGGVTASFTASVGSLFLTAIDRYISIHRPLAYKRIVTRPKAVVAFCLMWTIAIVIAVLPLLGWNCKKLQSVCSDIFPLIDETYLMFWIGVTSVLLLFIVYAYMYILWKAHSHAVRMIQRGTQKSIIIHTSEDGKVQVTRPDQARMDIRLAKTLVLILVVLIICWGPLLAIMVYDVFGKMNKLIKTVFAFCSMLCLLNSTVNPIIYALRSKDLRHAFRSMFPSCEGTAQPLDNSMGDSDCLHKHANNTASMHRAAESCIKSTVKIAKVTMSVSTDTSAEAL

Swiss mice [2] = assay: Food intake over 24 h in Swiss mice; assay type: in vivo, mouse; settings: 30 min before dark onset; for Effect on total food consumption: 20 mg-kg−1 i.p.
Outline: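 Male Swiss mice were dosed i.p. with test compound (5 or 20 mg-kg−1) or vehicle 30 min before dark onset. Cumulative food intake was monitored for 24 h. n = 12 per group. Data were analysed by 2-way repeated-measures ANOVA with Bonferroni post hoc test. Error bars are SEM.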

mice [3] = assay: Motor activity in mice; assay type: in vivo, mouse; settings: 20 mg-kg−1 i.p.; data not shown
[4] = Drug levels in plasma and tissues after systemic administration; assay type: in vivo, mouse
mice [5] = assay: WIN55,212-2-induced catalepsy, ring catalepsy test; assay type: in vivo, mouse; settings: for Effect on WIN55,212-2-induced catalepsy: 30 min prior to WIN55,212-2 5 mg-kg−1
Outline: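 Mice were pretreated i.p. with vehicle, test compound (20 mg-kg−1) or CB1 antagonist (5 mg-kg−1). After 30 min they received vehicle or WIN55,212-2 (5 mg-kg−1, i.p.). Cataleptic behaviour was scored 30 min after the WIN55,212-2 injection. n = 6. Analysis was ANOVA with Bonferroni post hoc tests. Error bars are SEM.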

ob/ob mice = assay: Food intake and body-weight gain in ob/ob mice, daily treatment for 2 weeks; assay type: in vivo, mouse; settings: 20 mg-kg−1 i.p. once daily for 2 weeks
Outline: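 Genetically obese ob/ob mice received test compound (20 mg-kg−1, i.p.) or vehicle once daily for 2 weeks. Food intake was recorded, and body weight was expressed as % change from day 0. n = 8 per group. Analysis was 2-way repeated-measures ANOVA with Bonferroni post hoc test. Error bars are SEM.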

Swiss mice [6] = assay: WIN55,212-2-induced hypothermia; assay type: in vivo, mouse
Outline: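 Swiss mice received a first i.p. injection of vehicle, test compound (20 mg-kg−1) or CB1 antagonist (2 mg-kg−1). A second injection of WIN55,212-2 (3 mg-kg−1, i.p.) followed 30 min later. Body temperature was read 30 min after WIN55,212-2. n = 5. Analysis was ANOVA with Bonferroni post hoc tests. Error bars are SEM.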

mouse CB2 receptors = assay: cAMP accumulation in Hek-293 cells stably expressing mouse CB2 receptors; assay type: cell-based; settings: isoproterenol 10 μM alone; basal 18 ± 2.4; n = 4

CCCCC/C=C\C/C=C\C/C=C\C/C=C\CCCC(=O)N[C@H](C)CO [(R)-methanandamide]
Effect on nocifensive behavior in the formalin plantar test (Swiss mice [1]; mAEA 50 μg co-injected with formalin): inhibits

Cc1c(C(=O)c2ccccc2)c(N)c(-c2ccccc2)n1Cc1ccc(Cl)cc1 [URB447, [4-amino-1-(4-chlorobenzyl)-2-methyl-5-phenyl-1H-pyrrol-3-yl](phenyl)methanone]
Inhibition of basal GTPγS binding (CB1 receptors): failed to inhibit
Effect on food intake (Swiss mice [2]; 5 mg-kg−1 i.p.): no effect
Effect on total food consumption (Swiss mice [2]): drastically reduced
Effect on motor activity (mice [3]): did not alter
Liver Cmax ([4]; 20 mg-kg−1 i.p.): 4.3 ± 0.7 nmol/g
Time of maximal tissue levels in liver ([4]; 20 mg-kg−1 i.p.): 15 min
Time of maximal tissue levels in white adipose fat ([4]; 20 mg-kg−1 i.p.): 15 min
Cmax ([4]; mouse, plasma, ip, 20 mg): 596 ± 117 nM
Tmax ([4]; mouse, plasma, ip, 20 mg): 30 min
Effect on analgesic effects of methanandamide in formalin test (Swiss mice [1]; 20 mg-kg−1 i.p.): completely blocked
Effect on WIN55,212-2-induced catalepsy (mice [5]; 20 mg-kg−1 i.p.): unaffected
Amount of food consumed throughout the treatment period (ob/ob mice): significant reduction
Body-weight gain (ob/ob mice): significant attenuation

Cc1c(C(=O)c2cccc3ccccc23)c2cccc3c2n1[C@H](CN1CCOCC1)CO3 [WIN55,212-2]
Body temperature effect (Swiss mice [6]; 3 mg-kg−1 i.p., 30 min after administration): maximal hypothermia
Time spent cataleptic in the ring catalepsy test (mice [5]; 5 mg-kg−1, scored 30 min later): significant increase

CC(C)NCC(O)c1ccc(O)c(O)c1 (stereo not drawn) [isoproterenol]
cAMP levels (mouse CB2 receptors): 56.2 ± 6 pmol/well

Cc1c(C(=O)NN2CCCCC2)nn(-c2ccc(Cl)cc2Cl)c1-c1ccc(Cl)cc1 [rimonabant]
Effect on total food consumption (Swiss mice [2]): mimicked
Effect on analgesic effects of methanandamide in formalin test (Swiss mice [1]; 2 mg-kg−1 i.p.): completely blocked
Effect on WIN55,212-2-induced hypothermia (Swiss mice [6]; 2 mg-kg−1 i.p., 30 min pretreatment, WIN55,212-2 3 mg-kg−1 i.p.): attenuated
Effect on WIN55,212-2-induced catalepsy (mice [5]; 5 mg-kg−1 i.p.): reversed
